{"source": "ChEMBL document CHEMBL4402580", "about": "“Structure-Activity Relationship Studies of Tetrahydroquinolone Free Fatty Acid Receptor 3 Modulators” (J Med Chem, 2020)", "key": {"[1]": {"molecular_target": "T1, Free fatty acid receptor 3 (Homo sapiens) (UniProt O14843)", "T1 sequence (whole entry)": "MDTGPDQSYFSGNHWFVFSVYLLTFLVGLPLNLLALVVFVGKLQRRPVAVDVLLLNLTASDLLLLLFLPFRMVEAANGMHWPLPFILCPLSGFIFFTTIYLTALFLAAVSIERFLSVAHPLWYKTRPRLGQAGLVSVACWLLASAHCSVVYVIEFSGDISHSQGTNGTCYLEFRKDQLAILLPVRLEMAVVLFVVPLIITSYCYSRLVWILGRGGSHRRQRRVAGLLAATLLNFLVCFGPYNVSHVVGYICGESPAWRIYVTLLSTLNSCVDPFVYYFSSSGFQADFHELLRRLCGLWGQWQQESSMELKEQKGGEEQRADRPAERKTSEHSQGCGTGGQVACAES"}, "[2]": {"molecular_target": "T2, Free fatty acid receptor 4 (Homo sapiens) (UniProt Q5NUL3)", "T2 sequence (whole entry)": "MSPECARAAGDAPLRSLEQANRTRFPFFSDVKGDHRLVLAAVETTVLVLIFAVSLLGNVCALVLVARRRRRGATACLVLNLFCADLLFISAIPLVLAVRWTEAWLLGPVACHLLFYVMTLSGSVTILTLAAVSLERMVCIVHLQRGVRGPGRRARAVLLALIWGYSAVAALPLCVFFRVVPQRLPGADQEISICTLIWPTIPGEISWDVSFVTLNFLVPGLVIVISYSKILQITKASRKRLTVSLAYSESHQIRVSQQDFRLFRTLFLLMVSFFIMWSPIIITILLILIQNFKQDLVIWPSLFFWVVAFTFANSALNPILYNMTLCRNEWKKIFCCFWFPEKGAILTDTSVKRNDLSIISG", "assay": "Agonist activity at human C-terminal eYFP tagged FFA4 receptor stably expressed in HEK293T cells cotransfected with nano-luciferase assessed as recruitment of beta-arrestin2 at 10 uM followed by TUG-891 addition prior to compound treatment by BRET assay", "type": "cell-based"}, "[3]": {"molecular_target": "Free fatty acid receptor 1 (Homo sapiens) (UniProt O14842)", "sequence (O14842 whole entry)": "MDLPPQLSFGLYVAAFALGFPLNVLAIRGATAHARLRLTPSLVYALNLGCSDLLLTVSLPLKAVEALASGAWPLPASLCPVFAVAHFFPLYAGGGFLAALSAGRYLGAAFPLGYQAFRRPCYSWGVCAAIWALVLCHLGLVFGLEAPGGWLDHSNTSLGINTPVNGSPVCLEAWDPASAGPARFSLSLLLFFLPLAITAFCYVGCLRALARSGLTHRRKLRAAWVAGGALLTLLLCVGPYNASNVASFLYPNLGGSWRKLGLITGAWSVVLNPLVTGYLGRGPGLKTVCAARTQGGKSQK", "assay": "Agonist activity at human C-terminal eYFP tagged FFA1 receptor stably expressed in HEK293T cells cotransfected with nano-luciferase assessed as recruitment of beta-arrestin2 at 10 uM followed by TUG-770 addition prior to compound treatment by BRET assay", "type": "cell-based"}, "[4]": {"molecular_target": "G-protein coupled receptor 84 (Homo sapiens) (UniProt Q9NQS5)", "sequence (Q9NQS5 whole entry)": "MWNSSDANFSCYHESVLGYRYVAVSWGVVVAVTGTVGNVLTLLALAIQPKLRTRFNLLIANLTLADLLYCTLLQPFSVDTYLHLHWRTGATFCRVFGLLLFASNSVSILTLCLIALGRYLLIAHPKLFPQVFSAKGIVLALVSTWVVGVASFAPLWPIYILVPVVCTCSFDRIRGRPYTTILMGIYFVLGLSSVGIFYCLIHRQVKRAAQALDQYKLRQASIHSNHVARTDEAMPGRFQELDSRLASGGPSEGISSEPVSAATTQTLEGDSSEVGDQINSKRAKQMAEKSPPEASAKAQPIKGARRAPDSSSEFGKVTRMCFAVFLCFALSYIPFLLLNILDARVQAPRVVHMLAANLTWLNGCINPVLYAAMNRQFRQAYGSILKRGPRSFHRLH", "assay": "Agonist activity at human C-terminal Gia tagged GPR84 receptor stably expressed in Flp-In T-Rex 293 cells assessed as inhibition of forskolin-induced cAMP production at 10 uM after 45 mins by HTR-FRET assay", "type": "functional, cell-based"}, "[5]": {"molecular_target": "Voltage-dependent L-type calcium channel subunit alpha-1C (Homo sapiens, UniProt Q13936)", "sequence (Q13936 whole entry)": "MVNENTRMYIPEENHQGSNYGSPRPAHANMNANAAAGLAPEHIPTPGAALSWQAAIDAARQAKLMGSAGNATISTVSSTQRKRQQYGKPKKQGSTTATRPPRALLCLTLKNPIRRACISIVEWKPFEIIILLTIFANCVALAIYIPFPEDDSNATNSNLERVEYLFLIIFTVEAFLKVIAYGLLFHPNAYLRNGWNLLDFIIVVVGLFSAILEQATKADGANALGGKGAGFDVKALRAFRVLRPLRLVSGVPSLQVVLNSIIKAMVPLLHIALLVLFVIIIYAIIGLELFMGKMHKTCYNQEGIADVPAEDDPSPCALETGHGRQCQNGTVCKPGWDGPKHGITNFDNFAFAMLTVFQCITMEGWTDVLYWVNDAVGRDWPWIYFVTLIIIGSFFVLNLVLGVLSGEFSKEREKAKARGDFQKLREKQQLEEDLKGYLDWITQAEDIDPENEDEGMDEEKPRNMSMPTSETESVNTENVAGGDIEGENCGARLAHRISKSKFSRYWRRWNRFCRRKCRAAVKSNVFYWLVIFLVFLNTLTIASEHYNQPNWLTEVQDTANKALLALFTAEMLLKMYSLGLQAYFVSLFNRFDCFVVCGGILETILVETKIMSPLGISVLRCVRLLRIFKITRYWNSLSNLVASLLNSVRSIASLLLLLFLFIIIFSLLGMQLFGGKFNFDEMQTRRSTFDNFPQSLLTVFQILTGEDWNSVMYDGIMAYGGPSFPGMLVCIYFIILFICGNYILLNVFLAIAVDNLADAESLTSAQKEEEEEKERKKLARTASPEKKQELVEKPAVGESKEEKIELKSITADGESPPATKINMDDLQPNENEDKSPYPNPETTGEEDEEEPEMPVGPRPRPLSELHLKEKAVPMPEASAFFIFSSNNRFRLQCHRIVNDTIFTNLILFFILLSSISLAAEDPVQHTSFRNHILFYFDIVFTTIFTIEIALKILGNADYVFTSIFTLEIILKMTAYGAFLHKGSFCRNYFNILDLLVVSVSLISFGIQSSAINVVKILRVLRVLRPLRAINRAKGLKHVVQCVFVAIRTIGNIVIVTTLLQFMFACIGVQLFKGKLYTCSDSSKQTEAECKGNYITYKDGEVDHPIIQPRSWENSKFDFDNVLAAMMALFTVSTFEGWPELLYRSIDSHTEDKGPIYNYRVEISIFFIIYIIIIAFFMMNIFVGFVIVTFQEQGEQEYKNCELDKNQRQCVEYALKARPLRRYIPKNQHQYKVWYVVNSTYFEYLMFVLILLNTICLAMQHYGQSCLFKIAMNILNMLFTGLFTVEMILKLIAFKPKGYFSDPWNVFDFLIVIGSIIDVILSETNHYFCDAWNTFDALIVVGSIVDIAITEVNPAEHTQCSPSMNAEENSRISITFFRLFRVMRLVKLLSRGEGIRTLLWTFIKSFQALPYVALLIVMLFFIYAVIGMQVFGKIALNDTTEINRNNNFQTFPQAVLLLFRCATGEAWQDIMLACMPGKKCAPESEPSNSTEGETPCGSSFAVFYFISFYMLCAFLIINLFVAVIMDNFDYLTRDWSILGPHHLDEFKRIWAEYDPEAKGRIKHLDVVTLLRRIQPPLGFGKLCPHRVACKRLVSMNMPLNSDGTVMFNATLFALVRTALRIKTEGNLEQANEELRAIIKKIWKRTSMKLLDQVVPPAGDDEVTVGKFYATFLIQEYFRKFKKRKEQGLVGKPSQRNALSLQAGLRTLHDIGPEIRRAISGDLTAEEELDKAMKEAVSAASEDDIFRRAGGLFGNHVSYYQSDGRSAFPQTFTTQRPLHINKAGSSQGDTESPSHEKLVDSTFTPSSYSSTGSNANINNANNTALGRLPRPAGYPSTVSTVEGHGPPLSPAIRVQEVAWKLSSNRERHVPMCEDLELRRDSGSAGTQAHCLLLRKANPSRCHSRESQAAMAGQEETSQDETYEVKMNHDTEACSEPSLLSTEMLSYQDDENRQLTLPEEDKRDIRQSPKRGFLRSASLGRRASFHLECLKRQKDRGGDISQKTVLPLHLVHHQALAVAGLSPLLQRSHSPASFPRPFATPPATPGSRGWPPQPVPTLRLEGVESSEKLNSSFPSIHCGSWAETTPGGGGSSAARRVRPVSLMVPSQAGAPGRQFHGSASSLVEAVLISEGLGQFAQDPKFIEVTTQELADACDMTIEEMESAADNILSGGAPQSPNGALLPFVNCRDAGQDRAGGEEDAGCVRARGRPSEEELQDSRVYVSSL", "assay": "Displacement of [3H]-PN200-110 from recombinant full length human L-type calcium channel expressed in HEK293 cells at 10 uM incubated for 120 mins by radiometric scintillation counting method", "type": "cell-based", "conditions": "hek293, 2 h"}, "[6]": {"molecular_target": "T3, Free fatty acid receptor 2 (Homo sapiens) (UniProt O15552)", "T3 sequence (whole entry)": "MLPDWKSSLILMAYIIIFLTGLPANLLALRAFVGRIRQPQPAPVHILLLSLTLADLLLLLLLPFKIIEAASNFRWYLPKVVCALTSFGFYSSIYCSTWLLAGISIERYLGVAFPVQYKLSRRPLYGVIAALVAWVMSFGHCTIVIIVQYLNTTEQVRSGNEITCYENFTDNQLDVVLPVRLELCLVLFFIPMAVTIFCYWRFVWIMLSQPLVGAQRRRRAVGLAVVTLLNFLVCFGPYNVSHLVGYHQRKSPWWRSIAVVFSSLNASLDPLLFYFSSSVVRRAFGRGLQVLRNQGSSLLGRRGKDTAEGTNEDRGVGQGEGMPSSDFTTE", "assay": "Agonist activity at human C-terminal eYFP tagged FFA2 receptor stably expressed in Flp-In T-Rex 293 cells assessed as inhibition of forskolin-induced cAMP production at 10 uM after 30 mins by HTR-FRET assay", "type": "functional, cell-based"}, "[7]": {"molecular_target": "T1, Free fatty acid receptor 3 (Homo sapiens)", "remark": "listed apart in the source"}, "[8]": {"molecular_target": "T1, Free fatty acid receptor 3 (Homo sapiens)", "assay": "(§1) Positive allosteric modulation at human FFA3 receptor stably expressed in Flp-In T-Rex HEK293 cells cotransfected with eYFP assessed as inhibition of forskolin-induced cAMP production measured after 1 hr in presence of 1 uM propionate by fluorescence plate reader assay", "type": "functional, cell-based"}, "[9]": {"molecular_target": "T4, Free fatty acid receptor 3 (Homo sapiens, UniProt O14843)", "T4 sequence (O14843 whole entry)": "T1 sequence (whole entry)"}, "[10]": {"molecular_target": "T4, Free fatty acid receptor 3", "assay": "Agonist activity at human FFA3 receptor stably expressed in Flp-In T-Rex HEK293 cell membrane assessed as stimulation of [35S]-GTPgammaS binding measured after 1 hr in presence of GDP by liquid scintillation spectrometry"}, "[11]": {"molecular_target": "T4, Free fatty acid receptor 3", "assay": "as §1", "type": "functional, cell-based"}, "[12]": {"molecular_target": "T1, Free fatty acid receptor 3 (Homo sapiens)", "assay": "Negative allosteric modulation at human FFA3 receptor stably expressed in Flp-In T-Rex HEK293 cells cotransfected with eYFP assessed as effect on forskolin-induced cAMP production at 30 uM measured after 1 hr in presence of 3 uM propionate by fluorescence plate reader assay"}, "[13]": {"molecular_target": "T5, Free fatty acid receptor 3 (Mus musculus) (UniProt Q3UFD7)", "T5 sequence (whole entry)": "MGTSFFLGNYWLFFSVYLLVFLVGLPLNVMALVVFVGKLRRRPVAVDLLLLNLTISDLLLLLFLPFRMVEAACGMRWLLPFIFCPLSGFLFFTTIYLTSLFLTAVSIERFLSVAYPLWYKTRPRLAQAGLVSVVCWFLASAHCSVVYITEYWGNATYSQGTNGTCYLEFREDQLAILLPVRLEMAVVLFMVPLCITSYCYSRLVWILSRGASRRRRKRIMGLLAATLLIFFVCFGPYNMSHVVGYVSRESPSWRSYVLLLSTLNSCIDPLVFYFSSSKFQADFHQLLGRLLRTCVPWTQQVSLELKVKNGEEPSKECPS", "assay": "Agonist activity at FFA3 in C57/BL6 mouse DRG neurons assessed as increase in intracellular calcium level at 5 uM by Fura-8/AM staining based inverted fluorescence microscopy", "type": "functional, cell-based", "how_it_was_run": "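Mouse colonic-innervating DRGs (T9–L2), wild-type C57/BL6 and FFA3 knockout, digested with papain/L-cysteine then collagenase/dispase, triturated, cultured overnight on matrigel. Cells loaded with Fura 8-AM (3 μM, 20 min, 37 °C), perfused with HEPES buffer pH 7.4, ligand applied 3 min, then ionomycin 5 μM as positive control. Read-out: relative fluorescence by real-time imaging; N = 3 mice per genotype.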"}, "[14]": {"assay": "Chemical stability of compound in DMSO assessed as compound degradation at 25 degree C measured after 30 days by NMR analysis", "type": "physicochemical", "conditions": "720 h"}, "[15]": {"assay": "Chemical stability of compound in DMSO at 4 degree C measured after 7 days by NMR analysis", "type": "physicochemical", "conditions": "read-out: Stability"}, "[16]": {"assay": "Chemical stability of compound in DMSO at 4 degree C measured after 30 days by NMR analysis", "type": "physicochemical", "conditions": "read-out: Stability"}, "[17]": {"assay": "Chemical stability of compound in DMSO at 25 degree C measured after 7 days by NMR analysis", "type": "physicochemical", "conditions": "read-out: Stability"}, "[18]": {"tested_on": "DRG neuron", "assay": "Effect on intracellular calcium level in FFA3 knock out C57/BL6 mouse DRG neurons at 5 uM by Fura-8/AM staining based inverted fluorescence microscopy", "type": "functional, cell-based", "how_it_was_run": "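DRGs from T9–L2 spinal cord of FFA3 knock-out and wild-type C57/BL6 mice; papain/L-cysteine then collagenase/dispase digestion (20 min each, 37 °C), trituration, matrigel coverslips, overnight culture in DMEM/10% FCS. Fura 8-AM (3 μM) loading 20 min, 37 °C; perfusion with HEPES buffer pH 7.4 at room temperature; ligand applied 3 min, then ionomycin 5 μM. Relative fluorescence; N = 3 mice.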"}}, "note": "Activity calls are given as the source filed them. No cut-off for these calls is given here."}
{"smiles": "Cc1ccccc1NC(=O)C1=C(c2ccccc2)NC2=C(C(=O)CCC2)C1c1ccco1", "note": "(centres undefined)", "values": [{"measurement": "pEC50", "setting": "[1]", "result": "inactive"}]}
{"smiles": "CC1=C(C(=O)c2ccccc2)C(CC(C)C)C2=C(CCCC2=O)N1", "note": "(centres undefined)", "values": [{"measurement": "pEC50", "setting": "[1]", "result": "inactive"}]}
{"smiles": "CC1=C(C(=O)Nc2cc(Cl)ccc2Cl)C(c2ccco2)C2=C(CCCC2=O)N1", "note": "(centres undefined)", "values": [{"measurement": "Activity", "setting": "[2]", "result": "inactive"}, {"measurement": "Activity", "setting": "[3]", "result": "inactive"}, {"measurement": "Activity", "setting": "[4]", "result": "inactive"}, {"measurement": "inhibition (INH)", "setting": "[5]", "result": "Not Active"}, {"measurement": "Activity", "setting": "[6]", "result": "inactive"}]}
{"smiles": "CC1=C(C(=O)Nc2cc(Cl)ccc2Cl)C(CN)C2=C(CCCC2=O)N1", "note": "(centres undefined)", "values": [{"measurement": "pEC50", "setting": "[1]", "result": "inactive"}]}
{"smiles": "CC1=C(C(=O)Nc2ccccc2C)C(c2ccccc2Br)C2=C(CCCC2=O)N1", "note": "(centres undefined)", "values": [{"measurement": "pEC50", "setting": "[7]", "result": "inactive"}]}
{"smiles": "CC1=C(C(=O)Nc2cc(Cl)ccc2Cl)C(CNC(=O)OC(C)(C)C)C2=C(CCCC2=O)N1", "note": "(centres undefined)", "values": [{"measurement": "pEC50", "setting": "[1]", "result": "inactive"}]}
{"smiles": "CC1=C(C(=O)Nc2ccccc2C)C(CC(C)C)C(C(=O)c2ccccc2)=C(C)N1", "note": "(centres undefined)", "values": [{"measurement": "pEC50", "setting": "[8]", "result": "inactive"}, {"measurement": "pEC50", "setting": "[1]", "result": "inactive"}]}
{"smiles": "CCC(=O)O", "note": "[PROPIONIC ACID]", "values": [{"measurement": "EC50", "setting": "[9]", "result": 11.7, "unit": "µM"}, {"measurement": "EC50", "setting": "[10]", "result": 10.7, "unit": "µM"}]}
{"smiles": "CC1=C(C(=O)Nc2ccccc2C)C(c2ccco2)C2=C(CCCC2=O)N1", "note": "(centres undefined)", "values": [{"measurement": "Activity", "setting": "[2]", "result": "inactive"}, {"measurement": "EC50", "setting": "[11]", "result": 0.537, "unit": "µM"}, {"measurement": "Activity", "setting": "[3]", "result": "inactive"}, {"measurement": "Activity", "setting": "[4]", "result": "inactive"}, {"measurement": "inhibition (INH)", "setting": "[5]", "result": "Not Active"}, {"measurement": "Activity", "setting": "[6]", "result": "inactive"}]}
{"smiles": "CCN(CC)CCOCC1C(C(=O)Nc2cc(Cl)ccc2Cl)=C(C)NC2=C1C(=O)CCC2", "note": "(centres undefined)", "values": [{"measurement": "pEC50", "setting": "[1]", "result": "inactive"}]}
{"smiles": "CC1=C(C(=O)Nc2cc(Cl)ccc2Cl)C(C2CCCC2)C2=C(CCCC2=O)N1", "note": "(centres undefined)", "values": [{"measurement": "Activity", "setting": "[2]", "result": "inactive"}, {"measurement": "Activity", "setting": "[3]", "result": "inactive"}, {"measurement": "Activity", "setting": "[4]", "result": "inactive"}, {"measurement": "inhibition (INH)", "setting": "[5]", "result": "Not Active"}, {"measurement": "Activity", "setting": "[6]", "result": "inactive"}]}
{"smiles": "Cc1ccccc1NC(=O)c1c(C)nc2c(c1-c1ccco1)C(=O)CCC2", "values": [{"measurement": "pEC50", "setting": "[8]", "result": "inactive"}, {"measurement": "pEC50", "setting": "[1]", "result": "inactive"}]}
{"smiles": "CC1=C(C(=O)Nc2cc(Cl)ccc2Cl)C(CC2CCNCC2)C2=C(CCCC2=O)N1", "note": "(centres undefined)", "values": [{"measurement": "pEC50", "setting": "[1]", "result": "inactive"}]}
{"smiles": "COC(=O)C1=C(C)NC(C)=C(C(=O)Nc2ccccc2C)C1CC(C)C", "note": "(centres undefined)", "values": [{"measurement": "pEC50", "setting": "[1]", "result": "inactive"}]}
{"smiles": "CC1=C(C(=O)Nc2cc(Cl)ccc2Cl)C(CC2CCN(C(=O)OC(C)(C)C)CC2)C2=C(CCCC2=O)N1", "note": "(centres undefined)", "values": [{"measurement": "Activity", "setting": "[12]", "result": "Active"}, {"measurement": "pEC50", "setting": "[1]", "result": "inactive"}]}
{"smiles": "CCCC1C(C(=O)Nc2cc(Cl)ccc2Cl)=C(C)NC2=C1C(=O)CCC2", "note": "(centres undefined)", "values": [{"measurement": "Activity", "setting": "[13]", "result": "Active"}, {"measurement": "Activity", "setting": "[2]", "result": "inactive"}, {"measurement": "Stability", "setting": "[14]", "result": "Unstable"}, {"measurement": "remaining at 168 h", "setting": "[15]", "result": 100, "unit": "%"}, {"measurement": "Activity", "setting": "[3]", "result": "inactive"}, {"measurement": "remaining at 720 h", "setting": "[16]", "result": 100, "unit": "%"}, {"measurement": "remaining at 168 h", "setting": "[17]", "result": 100, "unit": "%"}, {"measurement": "Activity", "setting": "[4]", "result": "inactive"}, {"measurement": "Activity", "setting": "[18]", "result": "inactive"}, {"measurement": "inhibition (INH)", "setting": "[5]", "result": "Not Active"}, {"measurement": "Activity", "setting": "[6]", "result": "inactive"}]}
{"smiles": "COC(=O)C1=C(C)NC2=C(C(=O)CCC2)C1CC(C)C", "note": "(centres undefined)", "values": [{"measurement": "pEC50", "setting": "[1]", "result": "inactive"}]}
